T cruzi inh: T. cruzi replication inhibition. inhibition, % (no concentration beside the values). 1.4% of 300,000 active. AID 1885. T. cruzi beta-gal in NIH3T3, luminescence, 90 h;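 active = mean inhibition across valid replicates above about 55%, limit read from the data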;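 note: signal also drops with host cell toxicity which is not excluded here; 0% = plate median of DMSO wells and 100% = zero luminescence signal; higher percent means less beta-gal luminescence so fewer parasites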
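Material: NIH/3T3 host cells with β-galactosidase reporter T. cruzi; Input: 5,000 host fibroblasts per well; Medium: DMEM, 2% fetal bovine serum; Compound: 50 nL DMSO compound solution per well; Schedule: 3 h host attachment, then at least 90 h co-culture; Detection: luminescent β-galactosidase signal after 60 min lysis.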
Dynein transport: dynein cargo transport inhibition; 3617.4 mouse cells, GR-EGFP nuclear translocation imaging; test concentration mostly 20 µM; stimulated with dexamethasone, 1 µM; stronger effect = lower value; 0.47% of 220,000 active; z-score, hits read low;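 active = plate z-score of nuclear minus cytoplasmic receptor signal below a set negative limit, without overly bright fluorescence or cell loss, cut at about -3.5 in these data, passing the limit was not always enough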;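 note: z-score of nuclear minus cytoplasmic ring GR-EGFP intensity difference per well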
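Buffer or medium: tetracycline-free induction medium containing charcoal-stripped FBS / Reagent: dexamethasone agonist, 1.0 µM final, for 30 min / Technique: automated 10x imaging of fixed Hoechst-stained cells / Times: induction 48 h, compound 1 h, agonist 30 min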
L major viab: reduces viability of Leishmania major promastigotes; resazurin fluorescence viability; inhibition, % at 10 µM; 9% of 200,000 active; in the data active = inhibition above about 50%;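 note: promastigotes grown with compound for 44 hours at 28 °C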
XBP1 UPR activ: adaptive UPR (XBP1) activation; activation, % at 20 µM; CHO-XBP1 luciferase reporter, IRE1-XBP1 UPR activation, luminescence; percent of tunicamycin response, DMSO as zero; 0.33% of 330,000 active; AID 463104;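 active = versus positive control, 20 µM dose yields 30% or more activation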;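 note: 100% = tunicamycin at 10 µg/mL and 0% = DMSO only wells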
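incubation = overnight seeding at 37 °C, 6 h compound treatment at 37 °C | assay system = CHO-XBP1 cells stably carrying IRE1-XBP1-driven luciferase reporter | input = 1000 cells per well | detection = luciferase luminescence | dosing = single point, 20 µM final compound, 1% DMSO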
UPR CHOP act: apoptotic UPR (CHOP) activation. CHO-CHOP luciferase reporter, luminescence; percent of tunicamycin response over DMSO baseline. activation, % at 10 µM. 0.34% of 330,000 active. AID 449763;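 active = at 10 µM dose, activation of 40% or more, normalized to positive control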;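 note: 100% = tunicamycin at 10 µg/mL and 0% = DMSO alone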
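Assay system: CHO cells with stable CHOP pathway luciferase reporter; Buffer or medium: F12 plus 10% serum; Times: 16-18 h cell attachment, then 6 h compound exposure, 37 °C; Signal: luciferase luminescence; Read-out basis: percent activation relative to tunicamycin control; Control set: tunicamycin high control, DMSO low control.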
CHOP inhibitor: inhibitors of CHOP induction in ER stress response | CHO-K1 CHOP-promoter luciferase, tunicamycin-induced, 15-18 h | inhibition, % at 10 µM | 3.8% of 220,000 active;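 active = compounds that reduced the stress-induced luciferase reporter signal by more than about 70% of percent inhibition, limit read from the data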;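 note: 0% = tunicamycin plus vehicle and 100% = wells without tunicamycin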
The depositor's hits bear a star; · = no result shown. The entries come from a sample that favours hits as a whole.

SMILES	T cruzi inh	Dynein transport	L major viab	XBP1 UPR activ	UPR CHOP act	CHOP inhibitor
Cc1nc2cc(-c3ccc(Cl)cc3)nn2c(C)c1CCC(=O)NC(C)c1ccc2c(c1)OCCO2 (stereo not drawn)	28.3	-0.249	98.1*	-6.5	-3.1	79.3*
O=C(O)CNc1ccc(S(=O)(=O)C(F)(F)F)cc1[N+](=O)[O-]	-20.4	-0.0529	·	-0.5	0.3	1.6
CCCc1ccc(-c2cc(C(=O)NCCc3ccc(S(N)(=O)=O)cc3)c3ccccc3n2)cc1	30.0	0.615	18.5	3.5	5.5	10.9
CC(=O)Nc1ccc(N(C(=O)c2ccco2)C(C(=O)NC2CCCCC2)c2ccccc2)cc1 (stereo not drawn)	8.3	·	·	1.7	3.3	·
COc1ccc(C(=O)C2CCCN(Cc3cccn3-c3cccnc3)C2)cc1OC (stereo not drawn)	9.7	1.13	8.1	-1.5	-1.2	-13.1
Cc1cccc(C)c1NC(=O)CSc1nc(-c2ccco2)cc(C(F)(F)F)n1	-2.1	0.153	1.7	-1.7	2.3	84.7*
CC(O)CNc1nc2ccccc2n1-c1ncnc2sc3c(c12)CCC3 (stereo not drawn)	37.7	-0.597	73.7*	5.2	-0.9	29.9
COc1cccc(OCCCCN2CC(C)OC(C)C2)c1 (stereo not drawn)	15.2	-0.886	93.5*	-0.3	-1.9	35.0
c1ccc(C2CCC(N3CCNCC3)CC2)cc1 (stereo not drawn)	8.7	1.06	91.4*	-4.2	-2.7	29.2
FC(F)(F)c1cccc(NC(=S)NCC(c2cccnc2)N2CCOCC2)c1 (stereo not drawn)	44.7	-0.412	61.1*	-1.7	0.0	-7.0
Cc1ccc(S(=O)(=O)N(CCCO)CC(O)CON=C2c3ccccc3-c3ccccc32)cc1 (stereo not drawn)	65.0*	-0.964	100.3*	-0.8	8.4	41.3
Cc1cc(-c2csc(NC(=O)c3cccc(S(=O)(=O)N(C)C)c3)n2)c(C)n1-c1ccccc1	-0.1	0.409	18.1	-3.4	1.7	46.7
COc1ccc(-c2cc(C(=O)OCc3ccccn3)c3ccccc3n2)cc1	-4.3	·	·	6.4	4.1	·
O=C(O)C1CCN(S(=O)(=O)Cc2ccccc2)CC1	-15.1	·	·	-2.9	0.8	·
O=C(c1ccc([N+](=O)[O-])s1)N1CCN(c2ccc(C(F)(F)F)cn2)CC1	38.8	·	·	3.1	1.4	·
CCCC(=O)NC(c1ccccc1)c1c(O)ccc2ccccc12 (stereo not drawn)	33.9	·	·	-2.5	1.3	·
Nc1ncnc(Nc2cc(Cl)cc(Cl)c2)c1[N+](=O)[O-]	-2.6	-0.33	54.8*	2.1	-0.1	11.1
Cc1ccc(S(=O)(=O)N2CCCCC2)cc1NC(=O)CNC(C)c1ccc(Cl)c(Cl)c1 (stereo not drawn)	·	·	·	-1.7	1.9	·
O=C(Cn1cnc2c(oc3ccccc32)c1=O)NCc1ccccc1	-3.3	0.325	-2.7	-4.2	2.6	-6.8
COc1ccc(-c2c(S(=O)(=O)c3ccccc3)cnn2-c2ccccc2)cc1	20.5	-0.113	59.2*	-1.8	1.3	17.1
COc1cc2c(cc1CNC[C@H]1O[C@@H](n3cnc4c(N)ncnc43)[C@H](O)[C@@H]1O)OCO2	·	·	·	4.0	-0.9	·
CCOc1ccc(NC(=O)c2ccc(F)cc2F)cc1	-8.0	·	·	3.4	0.1	·
N#C/C(=C\c1ccncc1)c1nc2ccccc2[nH]1	19.9	0.248	59.4*	5.3	-1.8	-25.6
COc1ccc(-c2ncc(CN3CCN(CCC(C)C)C(CCO)C3)cn2)cc1 (stereo not drawn)	61.3*	0.142	-2.4	4.9	1.7	-15.4
CC(=O)N1CCN(c2nc(CC(C)C)c3c(c2C#N)CCC3)CC1	10.7	-0.273	8.6	0.9	-1.4	20.1
Cc1nn(CSc2c(F)c(F)c(F)c(F)c2F)c(C)c1[N+](=O)[O-]	·	·	·	-0.1	1.6	·
CCN(CC)CCOC(=O)c1c(C)oc2ccc(OC)cc12	-2.3	2.2	100.3*	-3.5	-5.6	22.9
